According to ChEMBL document CHEMBL5370595, “Development of Iodinated Indocyanine Green Analogs as a Strategy for Targeted Therapy of Liver Cancer” (ACS Med Chem Lett, 2023):

Tests used:
[1] = Drug uptake in human Hep3B cells assessed as increase in mean fluorescence intensity at 10 uM incubated for 1 hr by flow cytometry analysis; format: ADME, cell-based; details: hep 3b2, 1 h
Method in brief: (§1)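 Flow cytometry of cells exposed to 10 μM compound for 1 h, read as mean fluorescence intensity. Cell lines were OATP1B3-overexpressing HEK-293T (lentiviral transduction, MOI 10), parental HEK-293T, Hep3B, HepG2 and Huh-7.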

[2] = Drug uptake in HEK293T cells expressing OATP1B3 assessed as increase in mean fluorescence intensity at 10 uM incubated for 1 hr by flow cytometry analysis; format: ADME, cell-based; details: human, hek-293t; method in brief: as §1
[3] = Drug uptake in parent HEK293T cells assessed as increase in mean fluorescence intensity at 10 uM incubated for 1 hr by flow cytometry analysis; format: ADME, cell-based; details: human, hek-293t; method in brief: as §1
[4] = Drug uptake in human Huh-7 cells assessed as increase in mean fluorescence intensity at 10 uM incubated for 1 hr by flow cytometry analysis; format: ADME, cell-based; details: huh-7, 1 h; method in brief: as §1
[5] = Drug uptake in human HepG2 cells assessed as increase in mean fluorescence intensity at 10 uM incubated for 1 hr by flow cytometry analysis; format: ADME, cell-based; details: hepg2, 1 h; method in brief: as §1
[6] = Drug uptake in human SH-SY5Y cells assessed as increase in fluorescence signal at 10 to 25 uM incubated for 1 hr by confocal fluorescence microscopy based analysis; format: ADME, cell-based; details: dose 10-25 µM
[7] = Drug uptake in human HepG2 cells assessed as increase in fluorescence signal at 10 to 25 uM incubated for 1 hr by confocal fluorescence microscopy based analysis; format: ADME, cell-based; details: hepg2, 1 h, dose 10-25 µM
[8] = Drug uptake in human HB17 cells assessed as increase in fluorescence signal at 25 uM incubated for 1 hr by flow cytometry based analysis; format: ADME, cell-based; details: hb17, 1 h
[9] = Drug uptake in tumor of athymic nude mouse xenografted with human Hep3B cells assessed as increase in tumor signal at 2 mg/kg, iv measured after 48 hrs post injection by IVIS Lumina imaging system; format: ADME, organism-based, Neoplasm, Hep 3B2; details: in vivo
Method in brief: (§2)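 Female athymic nude mice bearing Hep3B or Huh-7 tumors received 2 mg/kg intravenously. They were imaged by IVIS at 4, 24 and 48 h. Tumors and livers were excised at 48 h for ex vivo fluorescence, with background taken from the neck signal.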

[10] = Ratio of drug concentration in athymic nude mouse tumor to liver xenografted with human Huh-7 cells assessed as tumor to liver ratio at 2 mg/kg measured after 48 hrs post injection by IVIS Lumina imaging system; format: ADME, organism-based; details: in vivo
Method in brief: (§3)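 Tumor-to-liver ratio was calculated from ex vivo fluorescence of excised tumors and livers at 48 h after 2 mg/kg intravenous dosing in xenograft-bearing female athymic nude mice.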

[11] = Drug uptake in athymic nude mouse liver xenografted with human Huh-7 cells assessed as increase in liver signal at 2 mg/kg, iv measured after 48 hrs post injection by IVIS Lumina imaging system; format: ADME, organism-based; details: in vivo; method in brief: as §2
[12] = Drug uptake in lung of non-tumor bearing mouse assessed as increase in fluorescence signal at 10 mg/kg, iv measured after 72 hrs post injection by IVIS Lumina imaging system; format: ADME, organism-based; details: in vivo
Method in brief: (§4)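 Mice with orthotopic HB52 or HB66 hepatoblastoma PDX tumors, and non-tumor-bearing mice, received 10 mg/kg intravenously. Tumor growth was followed by MRI. Mice were imaged by IVIS at 24, 48 and 72 h, then tumors, livers and lungs were analysed ex vivo at 72 h, n = 1.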

[13] = Ratio of drug concentration in athymic nude mouse tumor to liver xenografted with human Hep3B cells assessed as tumor to liver ratio at 2 mg/kg measured after 48 hrs post injection by IVIS Lumina imaging system; format: ADME, organism-based; details: in vivo; method in brief: as §3
[14] = Drug uptake in liver of athymic nude mouse xenografted with human Hep3B cells assessed as increase in liver signal at 2 mg/kg, iv measured after 48 hrs post injection by IVIS Lumina imaging system; format: ADME, organism-based, Hep 3B2; details: in vivo; method in brief: as §2
[15] = Drug uptake in liver of mouse xenografted with HB66 PDX model assessed as increase in fluorescence signal at 10 mg/kg, iv measured after 72 hrs post injection by IVIS Lumina imaging system; format: ADME, organism-based; details: in vivo; method in brief: as §4
[16] = Drug uptake tumor of in athymic nude mouse xenografted with human Huh-7 cells assessed as tumor to background ratio at 2 mg/kg, iv measured after 4 to 48 hrs by IVIS Lumina imaging system; format: ADME, organism-based, Neoplasm; details: in vivo, time 4-48 hrs
[17] = Drug uptake in human HepG2 cells assessed as increase in fluorescence signal at 25 uM incubated for 1 hr by flow cytometry based analysis; format: ADME, cell-based; details: hepg2, 1 h
[18] = Drug uptake in tumor of mouse xenografted with HB66 PDX model assessed as increase in fluorescence signal at 10 mg/kg, iv measured after 72 hrs post injection by IVIS Lumina imaging system; format: ADME, organism-based, Neoplasm; details: in vivo; method in brief: as §4
[19] = Drug uptake in human HB17 cells assessed as increase in fluorescence signal at 10 to 25 uM incubated for 1 hr by confocal fluorescence microscopy based analysis; format: ADME, cell-based; details: hb17, 1 h, dose 10-25 µM
[20] = Drug uptake in tumor of athymic nude mouse xenografted with human Hep3B cells assessed as tumor to background ratio at 2 mg/kg, iv measured after 4 to 48 hrs by IVIS Lumina imaging system; format: ADME, organism-based, Neoplasm, Hep 3B2; details: in vivo, time 4-48 hrs
[21] = Drug uptake in human SH-SY5Y cells assessed as increase in fluorescence signal at 25 uM incubated for 1 hr by flow cytometry based analysis; format: ADME, cell-based
[22] = Drug uptake in tumor of mouse xenografted with HB52 PDX model assessed as increase in fluorescence signal at 10 mg/kg, iv measured after 72 hrs post injection by IVIS Lumina imaging system; format: ADME, organism-based, Neoplasm; details: in vivo; method in brief: as §4
[23] = Drug uptake in tumor of athymic nude mouse xenografted with human Huh-7 cells assessed as increase in tumor signal at 2 mg/kg, iv measured after 48 hrs post injection by IVIS Lumina imaging system; format: ADME, organism-based, Neoplasm; details: in vivo; method in brief: as §2
[24] = Drug uptake in liver of mouse xenografted with HB52 PDX model assessed as increase in fluorescence signal at 10 mg/kg, iv measured after 72 hrs post injection by IVIS Lumina imaging system; format: ADME, organism-based; details: in vivo; method in brief: as §4
[25] = Drug uptake in human Hep3B at 10 uM incubated for 1 hr by DAPI staining based flow cytometry analysis; format: ADME, cell-based; details: hep 3b2, 1 h
[26] = Drug uptake in HEK293T cells expressing OATP1B3 by DAPI staining based confocal fluorescence microscopy analysis; format: ADME, cell-based; details: human, hek-293t
[27] = Drug uptake in human HepG2 at 10 uM incubated for 1 hr by DAPI staining based flow cytometry analysis; format: ADME, cell-based; details: hepg2, 1 h
[28] = Drug uptake in parent HEK293T cells at 10 uM incubated for 1 hr by DAPI staining based flow cytometry analysis; format: ADME, cell-based; details: human, hek-293t
[29] = Drug uptake in parent HEK293T cells by DAPI staining based confocal fluorescence microscopy analysis; format: ADME, cell-based; details: human, hek-293t
[30] = Drug uptake in human Hep3B cells expressing OATP1B3 by DAPI staining based confocal fluorescence microscopy analysis; format: ADME, cell-based; details: hep 3b2
[31] = Drug uptake in HEK293T cells expressing OATP1B3 at 10 uM incubated for 1 hr by DAPI staining based flow cytometry analysis; format: ADME, cell-based; details: human, hek-293t
[32] = Drug uptake in human HepG2 cells expressing OATP1B3 by DAPI staining based confocal fluorescence microscopy analysis; format: ADME, cell-based

| Drug uptake [1] | Drug uptake [2] | Drug uptake [3] | Drug uptake [4] | Drug uptake [5] | Drug uptake [6] | Drug uptake [7] | Drug uptake [8] | Ratio [10] | Ratio [13] | Ratio [16] | Drug uptake [17] | Drug uptake [19] | Ratio [20] | Drug uptake [21] | SMILES | other results |
| --- | --- | --- | --- | --- | --- | --- | --- | --- | --- | --- | --- | --- | --- | --- | --- | --- |
| Active | Active | Active | Active | Active |  |  |  |  |  |  |  |  |  |  | CC1(C)C(/C=C/C=C/C=C/C=C2/N(CCCCS(=O)(=O)[O-])c3cccc(I)c3C2(C)C)=[N+](CCCCS(=O)(=O)[O-])c2ccc3ccccc3c21.[Na+] |  |
| Active | Active | Active | Active | Active |  |  |  |  |  |  |  |  |  |  | CC1(C)C(/C=C/C=C/C=C/C=C2/N(CCCCS(=O)(=O)[O-])c3ccc(I)cc3C2(C)C)=[N+](CCCCS(=O)(=O)[O-])c2ccc(I)cc21.[Na+] |  |
| Active | Active | Active | Active | Active | Not Active | Active | Active | 2 | 3 | 2 | Active | Active | 5 | Not Active | CC1(C)C(/C=C/C=C/C=C/C=C2/N(CCCCS(=O)(=O)[O-])c3cccc(I)c3C2(C)C)=[N+](CCCCS(=O)(=O)[O-])c2cccc(I)c21.[Na+] | Drug uptake [9]: Active; Drug uptake [11]: Active; Drug uptake [12]: Not Active; Drug uptake [14]: Active; Drug uptake [15]: Not Active; Drug uptake [18]: Active; Drug uptake [22]: Active; Drug uptake [23]: Active; Drug uptake [24]: Not Active |
| Active | Active | Active | Active | Active |  |  |  |  |  |  |  |  |  |  | CC1(C)C(/C=C/C=C/C=C/C=C2/N(CCCCS(=O)(=O)[O-])c3cc(I)ccc3C2(C)C)=[N+](CCCCS(=O)(=O)[O-])c2cc(I)ccc21.[Na+] |  |
|  |  |  |  |  | Not Active | Active | Active | 2 | 3 | 2 | Active | Active | 2 | Not Active | CC1(C)C(/C=C/C=C/C=C/C=C2/N(CCCCS(=O)(=O)[O-])c3ccc4ccccc4c3C2(C)C)=[N+](CCCCS(=O)(=O)[O-])c2ccc3ccccc3c21.[Na+] [INDOCYANINE GREEN] | Drug uptake [25]: Active; Drug uptake [26]: Active; Drug uptake [27]: Active; Drug uptake [28]: Active; Drug uptake [29]: Active; Drug uptake [30]: Active; Drug uptake [31]: Active; Drug uptake [32]: Active |
